{"data": "Measured values gathered from unrelated publications", "effect on": "cell growth or viability"}
{"Structure (SMILES)": "O=C(CCc1ccc(Cl)cc1)N1C(=O)C(=Nc2ccc(Cl)cc2Br)c2ccccc21", "cell line": "L02", "technique": "MTT", "time": "48 h", "IC50": "> 100000 nM"}
{"Structure (SMILES)": "COc1c(Cl)cccc1Nc1c(-c2ccncc2OC[C@@H]2COCCO2)[nH]c2c1C(=O)NCC2", "cell line": "HCC1419", "technique": "ATP luminescence", "IC50": "6.4 nM"}
{"Structure (SMILES)": "O=C(NO)c1ccc(Cn2cnc3c(Nc4ccc(Br)cc4F)ncnc32)cc1", "cell line": "NALM-6", "technique": "MTT", "time": "72 h", "IC50": "2120 nM"}
{"Structure (SMILES)": "Cc1cc(Nc2ncnc3ccc(NC4=NC(C)(C)CO4)cc23)ccc1Oc1ccn2ncnc2c1", "cell line": "HCC1419", "technique": "ATP luminescence", "IC50": "30.2 nM"}
{"Structure (SMILES)": "Cc1cccc(N=C2C(=O)N(Cc3cccc(Cl)c3)c3ccccc32)c1", "cell line": "L02", "technique": "MTT", "time": "48 h", "IC50": "25800 nM"}
{"Structure (SMILES)": "COc1ccc(Nc2ncnc3c2ncn3Cc2ccc(C(=O)NO)cc2)cc1", "cell line": "NALM-6", "technique": "MTT", "time": "72 h", "IC50": "2010 nM"}
{"Structure (SMILES)": "O=C1C(=Nc2ccc(Cl)cc2)c2ccccc2N1Cc1ccc(Br)cc1", "cell line": "L02", "technique": "MTT", "time": "48 h", "IC50": "> 100000 nM"}
{"Structure (SMILES)": "COc1cc([C@@H]2c3cc4c(cc3[C@@H](O[C@@H]3O[C@@H]5CO[C@@H](C)O[C@H]5[C@H](O)[C@H]3O)[C@H]3COC(=O)[C@H]23)OCO4)cc(OC)c1O", "cell line": "MOLT-3", "technique": "XTT", "time": "75 h", "IC50": "78 nM"}
{"Structure (SMILES)": "COc1ccc(Nc2ncnc3c2ncn3Cc2ccc(C(=O)Nc3ccccc3N)cc2)cc1", "cell line": "NALM-6", "technique": "MTT", "time": "72 h", "IC50": "7810 nM"}
{"Structure (SMILES)": "Cc1ncsc1-c1ccc(CNC(=O)[C@@H]2C[C@@H](O)CN2C(=O)[C@@H](NC(=O)C2(F)CC2)C(C)(C)C)c(OCCOc2ccc(CN3CCN(c4cc(-c5ccccc5O)nnc4N)CC3)cc2)c1", "cell line": "NCI-H1944", "technique": "ATP luminescence", "time": "7 days", "IC50": "168 nM"}
{"Structure (SMILES)": "CC(C)c1cccc(C(C)C)c1N=C1C(=O)Nc2ccccc21", "cell line": "L02", "technique": "MTT", "time": "48 h", "IC50": "31600 nM"}
{"Structure (SMILES)": "COc1cccc2c1cc1c3c(cc4c(c32)OCO4)C(=O)N1C", "cell line": "MOLT-3", "technique": "XTT", "time": "75 h", "IC50": "50300 nM"}
{"Structure (SMILES)": "C(=N\\Nc1cc(N/N=C/c2cccc3cccnc23)ncn1)/c1cccc2cccnc12", "cell line": "L02", "technique": "MTT", "time": "48 h", "IC50": "31600 nM"}
{"Structure (SMILES)": "O=C1Nc2ccccc2C1=Nc1ccc(Cl)cc1", "cell line": "L02", "technique": "MTT", "time": "48 h", "IC50": "28400 nM"}
{"Structure (SMILES)": "CC(C)(C)c1cnc(CSc2cnc(NC(=O)C3CCN(C(=O)CCCCCCCN4Cc5cc6c(cc5C4)C(=O)N(C4CCC(=O)NC4=O)C6=O)CC3)s2)o1 (stereo not drawn)", "cell line": "REH", "technique": "MTT", "IC50": "6.6 nM"}
{"Structure (SMILES)": "COc1cccc2c1C(=O)c1c(O)c3c(c(O)c1C2=O)C[C@@](O)(C(=O)CO)C[C@@H]3O[C@H]1C[C@H](N)[C@H](O)[C@H](C)O1", "cell line": "CAL-51", "technique": "ATP luminescence", "time": "72 h", "IC50": "120 nM"}
{"Structure (SMILES)": "COc1cc([C@@H]2c3cc4c(cc3[C@@H](O[C@@H]3O[C@@H]5CO[C@@H](C)O[C@H]5[C@H](O)[C@H]3O)[C@H]3COC(=O)[C@H]23)OCO4)cc(OC)c1O", "cell line": "MOLT-3", "technique": "XTT", "IC50": "61 nM"}
{"Structure (SMILES)": "C(=N\\Nc1cc(N/N=C/c2cccc3cccnc23)nc(-c2ccccc2)n1)/c1cccc2cccnc12", "cell line": "L02", "technique": "MTT", "time": "48 h", "IC50": "> 100000 nM"}
{"Structure (SMILES)": "O=C(NO)c1ccc(Cn2cnc3c(Nc4ccc(F)c(Cl)c4)ncnc32)cc1", "cell line": "NALM-6", "technique": "MTT", "time": "72 h", "IC50": "2020 nM"}
{"Structure (SMILES)": "CC(C)c1cccc(C(C)C)c1N=C1C(=O)N(Cc2ccccc2)c2ccccc21", "cell line": "L02", "technique": "MTT", "time": "48 h", "IC50": "59000 nM"}
{"Structure (SMILES)": "Cc1ncsc1-c1ccc([C@H](C)NC(=O)[C@@H]2C[C@@H](O)CN2C(=O)[C@@H](NC(=O)CN2CCN(c3cc(-c4ccccc4O)nnc3N)CC2)C(C)(C)C)cc1", "cell line": "NCI-H1944", "technique": "ATP luminescence", "time": "7 days", "IC50": "215 nM"}
{"Structure (SMILES)": "COc1cc(N=C2C(=O)Nc3ccccc32)cc(OC)c1", "cell line": "L02", "technique": "MTT", "time": "48 h", "IC50": "> 100000 nM"}
{"Structure (SMILES)": "C=C[C@]1(C)C=C2CC[C@H]3C(C)(C)CCC[C@]3(C)[C@H]2CC1", "cell line": "MOLT-3", "technique": "XTT", "time": "75 h", "IC50": "125000 nM"}
{"Structure (SMILES)": "Cc1nc(Nc2ncc(C(=O)Nc3c(C)cccc3Cl)s2)cc(N2CC[C@H](O)C2)n1", "cell line": "REH", "technique": "ATP luminescence", "time": "72 h", "IC50": "> 10000 nM"}
